Laboratory results reported in paper PMC10258837 (Journal of the American Chemical Society, 2021).

Columns and labels:
AnpI = AnpI substrate test; type: biochemical, Streptomyces lavendulae subsp. lavendulae strain NRRL B-2775; conditions: free (not T domain-bound) substrate
AnpE orthologs [1] = assay: amino acid-dependent ATP-PPi exchange, AnpE orthologs; type: biochemical; conditions: amino acid-dependent ATP-PPi exchange assay
AnpF orthologs = assay: amino acid-dependent ATP-PPi exchange, AnpF orthologs; type: biochemical; conditions: amino acid-dependent ATP-PPi exchange assay
Mur15 [2] = molecular target: T1, Mur15 (Streptomyces sp. NRRL 30471, UniProt F2WUC7); assay: Mur15 substrate scope; type: biochemical; conditions: for Mur15-catalyzed hydroxylation (substrate conversion): Fe2+, αKG and O2, LC-MS; for Mur15-catalyzed hydroxylation of free amino acid: LC-MS with authentic hydroxylated standards
How it was run: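 Mur15 incubated with Fe2+, αKG and O2 plus either a muraymycin substrate purified from Streptomyces sp. NRRL 30475 or a synthetic deaminoribose analogue. Reactions analysed by HPLC against a control without enzyme. Product identity checked by co-injection with authentic hydroxylated standard.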

Mur14 = assay: T domain loading by SDS-PAGE with phosphor imaging, Mur14; type: biochemical, Streptomyces sp. NRRL 30471; conditions: 14C-labelled amino acid; Mur27 with Mur14
AnpF = assay: covalent modification by phosphor imaging, AnpF; type: biochemical; conditions: 14C-labelled amino acid
Mur21 [3] = assay: T domain loading by SDS-PAGE with phosphor imaging, Mur21; type: biochemical, Streptomyces sp. NRRL 30471; conditions: 14C-labelled amino acid, MBP fusion
any NRPS = conditions: [14C]NaHCO3; Figure S10
VioC = VioC hydroxylation; type: biochemical, Streptomyces sp. strain ATCC11861; conditions: free L-Arg; experimental control
Mur16 = conditions: cited from earlier work
SlAnpD(AT) = assay: amino acid-dependent ATP-PPi exchange, SlAnpD; type: biochemical, Streptomyces lavendulae subsp. lavendulae strain NRRL B-2775; conditions: amino acid-dependent ATP-PPi exchange assay; truncated, lacking the C domain
holo-SlAnpD(AT) = assay: covalent modification by phosphor imaging, holo-SlAnpD; type: biochemical, Streptomyces lavendulae subsp. lavendulae strain NRRL B-2775; conditions: 14C-labelled amino acid; phosphor imaging of gels
Mur12 = assay: T domain loading by SDS-PAGE with phosphor imaging, Mur12; type: biochemical, Streptomyces sp. NRRL 30471; conditions: 14C-labelled amino acid, CoA and Sfp
Mur15 [4] = molecular target: T1, Mur15; assay: Mur15 single-substrate kinetic analysis and turnover; type: biochemical; conditions: for Km / kcat: single-substrate kinetic analysis with saturating αKG, Michaelis-Menten
How it was run: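 Mur15 reaction with Fe2+, αKG and O2 as cofactor and cosubstrates. The native muraymycin substrate, purified from Streptomyces sp. NRRL 30475, is varied for single-substrate kinetics.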

AnpE orthologs [5] = assay: covalent modification by phosphor imaging, AnpE orthologs; type: biochemical; conditions: 14C-labelled amino acid
SadA = conditions: cited from earlier work
Mur27 = assay: amino acid-dependent ATP-PPi exchange, Mur27; type: biochemical, Streptomyces sp. NRRL 30471; conditions: amino acid-dependent ATP-PPi exchange assay; MBP fusion
Mur21 [6] = assay: amino acid-dependent ATP-PPi exchange, Mur21; type: biochemical, Streptomyces sp. NRRL 30471; conditions: amino acid-dependent ATP-PPi exchange assay; MBP fusion
E. coli = assay: anti-E. coli activity; type: cell-based; conditions: 8 compared with 3; E. coli strain not stated; Table S3
M. smegmatis = assay: anti-M. smegmatis activity; type: cell-based; conditions: 8 compared with 3; Table S3

## N=C(N)NCCC[C@H](NC(=O)NC(Cc1ccccc1)C(=O)O)C(=O)O (stereo partly drawn) [compound 11, L-Phe-(C=O)-L-Arg]
AnpI
  conversion by AnpI: No product was observed

## CSCC[C@H](N)C(=O)O [L-Met]
AnpE orthologs [1]
  A domain activation by AnpE orthologs: highest activity
AnpF orthologs
  A domain activation by AnpF orthologs: slight preference

## CO[C@H]1[C@H](O[C@H]([C@H]2O[C@@H](n3ccc(=O)[nH]c3=O)[C@H](O)[C@@H]2O)[C@H](NCCCNC(=O)[C@@H](NC(=O)[C@@H](NC(=O)N[C@H](C(=O)O)C(C)C)[C@@H]2CCN=C(N)N2)[C@@H](OC(=O)CCCCCCCCCCCCN(O)C(=N)N)C(C)C)C(=O)O)O[C@H](CN)[C@H]1O [muraymycin A1]
Mur15 [2]
  Mur15-catalyzed hydroxylation (substrate conversion): mass consistent with a mono-hydroxylated product

## N[C@@H](Cc1c[nH]c2ccccc12)C(=O)O [L-Trp]
AnpF orthologs
  A domain activation by AnpF orthologs: no activity

## N[C@@H](Cc1ccccc1)C(=O)O [L-Phe]
AnpF orthologs
  A domain activation by AnpF orthologs: slight preference

## L-[^14C]Val
Mur14
  loading of Mur14: not observed
AnpF
  covalent modification of AnpF: Covalent modification of AnpF was observed

## L-[^14C]Leu
Mur21 [3]
  self-loading of Mur21: not observed

## N[C@@H](CS)C(=O)O [L-Cys]
AnpF orthologs
  A domain activation by AnpF orthologs: slight preference

## O=[14C]([O-])O.[Na+] [[^14C]NaHCO3]
Any NRPS
  radiolabelling of NRPS: inability to radiolabel any NRPS

## N[C@@H](Cc1c[nH]cn1)C(=O)O [L-His]
AnpF orthologs
  A domain activation by AnpF orthologs: slight preference

## N=C(N)NCCC[C@H](N)C(=O)O [L-Arg]
VioC
  hydroxylation by VioC: shown to hydroxylate free L-Arg
Mur15 [2]
  Mur15-catalyzed hydroxylation of free amino acid: no peaks corresponding to a hydroxylated product were detected
Mur16
  hydroxylation by Mur16: did not hydroxylate L-Arg
SlAnpD(AT)
  A domain specificity of SlAnpD(AT): high specificity
AnpI
  conversion by AnpI: 1 was not detected

## L-[^14C]Arg
holo-SlAnpD(AT)
  covalent modification of holo-SlAnpD(AT): covalently modified
Mur12
  loading of Mur12 T domain: A faint band corresponding to the molecular weight of Mur12 was detected

## CC(C)C[C@H](NC(=O)[C@@H](NC(=O)N[C@H](C(=O)O)C(C)C)[C@@H]1CCN=C(N)N1)C(=O)NCCCN[C@H](C(=O)O)[C@H](O[C@@H]1O[C@H](CN)[C@@H](O)[C@H]1O)[C@H]1O[C@@H](n2ccc(=O)[nH]c2=O)[C@H](O)[C@@H]1O [compound 4, muraymycin D2]
Mur15 [2]
  Mur15-catalyzed hydroxylation (substrate conversion): mono-hydroxylated

## CO[C@H]1[C@H](O[C@H]([C@H]2O[C@@H](n3ccc(=O)[nH]c3=O)[C@H](O)[C@@H]2O)[C@H](NCCCNC(=O)[C@H](CC(C)C)NC(=O)[C@@H](NC(=O)N[C@H](C(=O)O)C(C)C)[C@@H]2CCN=C(N)N2)C(=O)O)O[C@H](CN)[C@H]1O [compound 3, muraymycin D1]
Mur15 [2]
  Mur15-catalyzed hydroxylation (substrate conversion): a new peak with a mass corresponding to mono-hydroxylated 3
Mur15 [4]
  Km: 600 ± 100 µM
  kcat: 0.167 ± 0.017 s⁻¹
Mur15 [4]; with native substrate (3) or unnatural substrate (muraymycin B), estimated
  total turnover number (TTN): ≥ 800

## L-[^14C]Phe
AnpE orthologs [5]
  covalent modification of AnpE orthologs: covalent modification of the AnpE orthologs was detected

## CO[C@H]1[C@H](O[C@H]([C@H]2O[C@@H](n3ccc(=O)[nH]c3=O)[C@H](O)[C@@H]2O)[C@H](NCCCNC(=O)[C@@H](NC(=O)[C@@H](NC(=O)N[C@H](C(=O)O)C(C)C)[C@@H]2CCN=C(N)N2)[C@@H](OC(=O)CCCCC(C)C)C(C)C)C(=O)O)O[C@H](CN)[C@H]1O [muraymycin B6]
Mur15 [2]
  Mur15-catalyzed hydroxylation (substrate conversion): mass consistent with a mono-hydroxylated product

## CC(C)C[C@H](NC(=O)CCC(=O)O)C(=O)O [N-succinyl-L-Leu]
SadA
  conversion by SadA to hydroxylated product: hydroxylated product with (2S,3R)-stereochemical configuration

## CC(C)[C@H](N)C(=O)O [L-Val]
AnpE orthologs [1]
  A domain activation by AnpE orthologs: very low activity
AnpF orthologs
  A domain activation by AnpF orthologs: slight preference
Mur27
  A domain activation of amino acid by Mur27: relatively low activity yet with modest specificity

## CO[C@H]1[C@H](O[C@H]([C@H]2O[C@@H](n3ccc(=O)[nH]c3=O)[C@H](O)[C@@H]2O)[C@H](NCCCNC(=O)[C@@H](NC(=O)[C@@H](NC(=O)N[C@H](C(=O)O)C(C)C)[C@@H]2CCN=C(N)N2)[C@@H](OC(=O)CCCCCCC(C)C)C(C)C)C(=O)O)O[C@H](CN)[C@H]1O [muraymycin B2]
Mur15 [2]
  Mur15-catalyzed hydroxylation (substrate conversion): mass consistent with a mono-hydroxylated product
Mur15 [4]
  Km: 930 µM
  kcat: 0.108 ± 0.0083 s⁻¹
Mur15 [4]; with respect to muraymycin B2, saturating αKG
  drop in catalytic efficiency when compared with 3: ~ 2 -fold

## CC(=O)N[C@@H](CC(C)C)C(=O)O [N-acetyl-L-Leu]
SadA
  conversion by SadA to hydroxylated product: hydroxylated product with (2S,3R)-stereochemical configuration

## CC[C@H](C)[C@H](N)C(=O)O [L-Ile]
AnpE orthologs [1]
  A domain activation by AnpE orthologs: very low activity
AnpF orthologs
  A domain activation by AnpF orthologs: slight preference

## CC(C)[C@H](O)[C@H](N)C(=O)O [(2S,3S)-2, (2S,3S)-β-OH-Leu]
Mur21 [6]
  A domain activation of amino acid by Mur21: inactive

## CO[C@H]1[C@H](O[C@H]([C@H]2O[C@@H](n3ccc(=O)[nH]c3=O)[C@H](O)[C@@H]2O)[C@H](NCCCNC(=O)[C@@H](NC(=O)[C@@H](NC(=O)N[C@H](C(=O)O)C(C)C)[C@@H]2CCN=C(N)N2)[C@@H](O)C(C)C)C(=O)O)O[C@H](CN)[C@H]1O [compound 8, muraymycin C1]
E. coli
  effect of conversion of 3 to 8 on E. coli activity: minimal effect
Mur15 [2]
  Mur15-catalyzed hydroxylation (substrate conversion): remained unchanged
M. smegmatis
  effect of conversion of 3 to 8 on anti-M. smegmatis activity: minimal effect

## CC(C)C[C@H](N)C(=O)O [L-Leu]
AnpE orthologs [1]
  A domain activation by AnpE orthologs: highest activity
Mur15 [2]
  Mur15-catalyzed hydroxylation of free amino acid: no peaks corresponding to a hydroxylated product were detected
AnpF orthologs
  A domain activation by AnpF orthologs: slight preference
Mur21 [6]
  A domain activation of amino acid by Mur21: preferential activity

## α-MAPI [compound 9]
AnpI
  conversion by AnpI: Neither, however, were converted to a product
